Active and inactive are the calls of the source. The rule behind the calls is not given here.
Legend:
[1] = target: T1, Hypoxia-inducible factor 1-alpha (Homo sapiens, UniProt Q16665); test: Inhibition of hypoxia-induced HIF1alpha transcriptional activity in human HeLa cells expressing HRE-Luc after 12 hrs by luciferase reporter gene assay; type: cell-based
Target sequence in this assay (Q16665 whole entry): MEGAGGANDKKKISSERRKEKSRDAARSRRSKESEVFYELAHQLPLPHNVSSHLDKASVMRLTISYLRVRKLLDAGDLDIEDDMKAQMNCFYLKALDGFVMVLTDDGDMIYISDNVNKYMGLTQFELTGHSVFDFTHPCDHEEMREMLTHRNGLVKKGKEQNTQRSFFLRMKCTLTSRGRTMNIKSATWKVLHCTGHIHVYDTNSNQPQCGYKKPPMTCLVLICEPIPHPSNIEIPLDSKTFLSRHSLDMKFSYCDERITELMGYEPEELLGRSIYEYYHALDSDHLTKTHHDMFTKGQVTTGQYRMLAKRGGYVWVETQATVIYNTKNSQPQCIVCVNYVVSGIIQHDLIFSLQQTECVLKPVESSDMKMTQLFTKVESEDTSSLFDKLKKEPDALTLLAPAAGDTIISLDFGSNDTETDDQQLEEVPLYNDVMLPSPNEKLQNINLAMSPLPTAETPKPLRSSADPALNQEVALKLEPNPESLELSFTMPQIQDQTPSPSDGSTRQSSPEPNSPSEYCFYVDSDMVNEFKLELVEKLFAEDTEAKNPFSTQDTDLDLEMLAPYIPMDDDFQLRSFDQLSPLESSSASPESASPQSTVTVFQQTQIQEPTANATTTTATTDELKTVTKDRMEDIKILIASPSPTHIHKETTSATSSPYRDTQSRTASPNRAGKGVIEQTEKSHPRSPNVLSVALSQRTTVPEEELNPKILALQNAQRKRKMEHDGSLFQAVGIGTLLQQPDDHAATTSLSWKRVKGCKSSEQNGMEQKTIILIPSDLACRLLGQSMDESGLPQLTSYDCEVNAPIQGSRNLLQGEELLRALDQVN

HCT-116 = test: Cytotoxicity against human HCT116 cells after 72 hrs by MTT assay; type: functional, cell-based; details: HCT-116, 72 h
Summary of the method: (§1)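 Cells exposed to compound at 0.1–30 μM for 72 h; viability read by MTT assay.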

HepG2 = test: Cytotoxicity against human HepG2 cells after 72 hrs by MTT assay; type: functional, cell-based; details: HepG2, 72 h; summary of the method: as §1
PC-3 = test: Cytotoxicity against human PC3 cells after 72 hrs by MTT assay; type: functional, cell-based; details: PC-3, 72 h; summary of the method: as §1
HeLa [2] = test: Cytotoxicity against human HeLa cells after 72 hrs by MTT assay; type: functional, cell-based; summary of the method: as §1
[3] = target: T1, Hypoxia-inducible factor 1-alpha; test: Inhibition of hypoxia-induced HIF1alpha transcriptional activity in human HeLa cells expressing HRE-Luc at 30 uM after 12 hrs by luciferase reporter gene assay; type: cell-based
Summary of the method: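 Reporter HeLa cells stably carrying HRE-firefly luciferase plus CMV-renilla luciferase, incubated 12 h with compound under 1% oxygen. Supernatant removed, then dual luciferase assay. Triplicate samples, mean ± SD.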
Target sequence in this assay (Q16665 whole entry, looked up): as the sequence (Q16665 whole entry) above

HeLa [4] = details: Homo sapiens, 0.1 to 10 uM
HeLa [5] = details: Homo sapiens, 0.001 to 1 uM
HeLa [6] = details: Homo sapiens, 1 uM
HeLa [7] = test: Inhibition of hypoxia-induced HIF1alpha nuclear translocation in human HeLa cells at 30 uM after 4 hrs by immunofluorescence analysis; type: functional, cell-based
Summary of the method: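 Under 1% oxygen, HeLa cells incubated 4 h with compound. HIF-1α localization imaged by immunofluorescence with specific antibody; nuclei stained with DAPI.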

HeLa [8] = test: Inhibition of hypoxia-induced HIF1alpha accumulation in human HeLa cells at 30 uM after 4 hrs by Western blot analysis; type: functional, cell-based
Summary of the method: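 HeLa cells under hypoxia (1% oxygen) treated with compound for 4 h at a range of concentrations. HIF-1α protein detected by immunoblot with specific antibody, tubulin as internal control.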

SMILES	IC50 [1] [µM]	inhibition [3] [%]	IC50 (HCT-116) [µM]	IC50 (HepG2) [µM]	IC50 (PC-3) [µM]	IC50 (HeLa [2]) [µM]	inhibition (HeLa [4])	inhibition (HeLa [5])	inhibition (HeLa [6])	inhibition (HeLa [7])	inhibition (HeLa [8])
Nc1ccc(NC(=O)Nc2cccc3c2C(=O)c2c-3n[nH]c2-c2ccc3c(c2)OCO3)cc1	0.214	–	–	–	–	–	–	–	–	–	–
c1ccc2c(c1)Cc1c-2n[nH]c1Nc1ccc2c(c1)OCO2	0.27	–	6.9	12.7	23.7	5.8	–	–	–	–	–
c1ccc2c(c1)Cc1c-2n[nH]c1Nc1ccc2c(c1)OCCO2	0.014	–	–	–	–	–	–	–	–	–	–
c1ccc(Nc2n[nH]c3c2Cc2cc4c(cc2-3)OCO4)cc1	–	28	5.2	11.2	22.3	8.5	–	–	–	–	–
COc1cc2c(cc1OC)-c1n[nH]c(Nc3ccccc3)c1C2	> 30	0	< 0.1	0.24	0.72	< 0.1	–	–	–	–	–
c1ccc2c(c1)Cc1c(Nc3ccc4c(c3)OCCO4)n[nH]c1-2	–	–	2.1	3.7	25.4	1.8	inactive	inactive	inactive	–	–
COc1cccc2c1Cc1c-2n[nH]c1Nc1ccccc1	> 30	41	2.3	5.2	21.7	1.6	–	–	–	–	–
OCc1ccc(-c2nn(Cc3ccccc3)c3ccccc23)o1	–	–	2.2	2.2	> 30	29.3	–	–	–	–	–
COc1cccc2c1Cc1c(Nc3ccc4c(c3)OCCO4)n[nH]c1-2	0.034	–	5.9	7	6.9	2.1	–	–	–	–	–
c1ccc(Nc2[nH]nc3c2Cc2cc4c(cc2-3)OCO4)cc1	> 30	–	–	–	–	–	–	–	–	–	–
c1ccc(Nc2[nH]nc3c2Cc2ccccc2-3)cc1	> 30	–	–	–	–	–	–	–	–	–	–
COC(=O)c1ccc(O)c(NC(=O)COc2ccc(C34CC5CC(CC(C5)C3)C4)cc2)c1	21	–	> 30	> 30	> 30	> 30	–	–	–	Active	Active

Now from value to compound, other results behind:

IC50 [1] [µM]	inhibition [3] [%]	SMILES	IC50 (HCT-116) [µM]	IC50 (HepG2) [µM]	IC50 (PC-3) [µM]	IC50 (HeLa [2]) [µM]	inhibition (HeLa [4])	inhibition (HeLa [5])	inhibition (HeLa [6])	inhibition (HeLa [7])	inhibition (HeLa [8])
> 30	18	COc1ccc2c(c1)-c1n[nH]c(Nc3ccccc3)c1C2	1.5	15.4	> 30	13.4	–	–	–	–	–
1.4	–	COc1ccc(Nc2n[nH]c3c2Cc2ccccc2-3)cc1	3.1	9.1	28.8	2.6	–	–	–	–	–
–	0	c1ccc(Nc2n[nH]c3c2Cc2ccccc2-3)cc1	17.5	24.2	> 30	17.6	–	–	–	–	–
> 30	28	COc1ccc2c(c1)Cc1c-2n[nH]c1Nc1ccccc1	< 0.1	< 0.1	< 0.1	< 0.1	–	–	–	–	–
3.2	–	COc1ccc(Nc2n[nH]c3c2Cc2ccccc2-3)cc1OC	0.73	3.8	> 30	1.8	–	–	–	–	–
> 30	3	COc1cccc2c1-c1[nH]nc(Nc3ccccc3)c1C2	0.57	0.75	3.2	0.57	–	–	–	–	–
6.1	–	COc1cccc(Nc2n[nH]c3c2Cc2ccccc2-3)c1	2.2	6.8	> 30	2.9	–	–	–	–	–
